# According to ChEMBL document CHEMBL1148329, “Synthesis and structure-activity studies on N-[5-(1H-imidazol-4-yl)-5,6,7,8-tetrahydro-1-naphthalenyl]methanesulfonamide, an imidazole-containing alpha(1A)-adrenoceptor agonist” (J Med Chem, 2004):
# Calls of active or inactive are those of the source. The calls are words filed in the database; no cut-off is given here.
# Legend:
# [1] = target: Alpha adrenergic receptor 1A and 1B (Rattus norvegicus) (UniProt P15823+P43140); assay: Selectivity is ratio of pKi (binding affinity) of alpha-1B receptor to that of alpha-1A receptor.; assay type: protein assay
# Alpha adrenergic receptor 1A and 1B (Rattus norvegicus), sequence (P15823 whole entry, looked up, one chain of several): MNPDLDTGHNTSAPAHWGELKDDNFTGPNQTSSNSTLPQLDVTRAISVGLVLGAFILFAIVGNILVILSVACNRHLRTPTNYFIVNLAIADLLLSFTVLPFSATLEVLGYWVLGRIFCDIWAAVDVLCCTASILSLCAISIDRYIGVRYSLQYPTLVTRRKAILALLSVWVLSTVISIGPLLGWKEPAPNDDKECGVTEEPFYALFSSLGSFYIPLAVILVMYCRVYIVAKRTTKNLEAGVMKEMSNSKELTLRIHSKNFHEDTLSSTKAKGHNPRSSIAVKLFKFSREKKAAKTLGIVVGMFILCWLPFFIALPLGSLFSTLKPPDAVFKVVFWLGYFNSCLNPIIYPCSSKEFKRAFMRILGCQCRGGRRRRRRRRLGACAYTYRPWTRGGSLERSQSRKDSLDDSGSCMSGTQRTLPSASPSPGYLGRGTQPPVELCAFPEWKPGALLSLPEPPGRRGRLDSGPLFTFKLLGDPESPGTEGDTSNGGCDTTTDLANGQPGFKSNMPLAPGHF
# [2] = target: Alpha adrenergic receptor 1A and 1D (Rattus norvegicus) (UniProt P23944+P43140); assay: Selectivity is ratio of pKi (binding affinity) of Alpha-1D to that of alpha1A; assay type: protein assay
# [3] = target: T1, Alpha-1B adrenergic receptor (Mesocricetus auratus, UniProt P18841); assay: In vitro binding affinity towards alpha-1B adrenergic receptor of hamster clone in radioligand binding assay; assay type: single protein
# T1 sequence (P18841 whole entry): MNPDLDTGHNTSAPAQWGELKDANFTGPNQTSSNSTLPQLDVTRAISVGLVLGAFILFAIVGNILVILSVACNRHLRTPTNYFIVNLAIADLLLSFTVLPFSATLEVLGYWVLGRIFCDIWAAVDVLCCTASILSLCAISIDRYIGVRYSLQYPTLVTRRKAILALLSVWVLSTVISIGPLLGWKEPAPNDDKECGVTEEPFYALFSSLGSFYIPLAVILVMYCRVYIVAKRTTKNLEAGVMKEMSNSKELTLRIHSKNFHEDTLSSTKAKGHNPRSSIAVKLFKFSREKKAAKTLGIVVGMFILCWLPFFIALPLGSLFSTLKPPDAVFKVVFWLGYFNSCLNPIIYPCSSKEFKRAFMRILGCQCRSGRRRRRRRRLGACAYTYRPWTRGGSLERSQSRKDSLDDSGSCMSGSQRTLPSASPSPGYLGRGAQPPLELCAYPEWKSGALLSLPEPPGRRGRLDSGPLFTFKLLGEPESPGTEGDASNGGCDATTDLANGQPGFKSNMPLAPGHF
# In short: (§1)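 Radioligand binding at α1 subtypes: α1A from rat submaxillary gland, α1B hamster clone, α1D rat clone. Run essentially per an earlier method.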
# [4] = target: T2, Alpha-1A adrenergic receptor (Rattus norvegicus, UniProt P43140); assay: In vitro binding affinity towards alpha-1A adrenergic receptor of rat submaxillary gland in radioligand binding assay; in short: as §1
# T2 sequence (P43140 whole entry): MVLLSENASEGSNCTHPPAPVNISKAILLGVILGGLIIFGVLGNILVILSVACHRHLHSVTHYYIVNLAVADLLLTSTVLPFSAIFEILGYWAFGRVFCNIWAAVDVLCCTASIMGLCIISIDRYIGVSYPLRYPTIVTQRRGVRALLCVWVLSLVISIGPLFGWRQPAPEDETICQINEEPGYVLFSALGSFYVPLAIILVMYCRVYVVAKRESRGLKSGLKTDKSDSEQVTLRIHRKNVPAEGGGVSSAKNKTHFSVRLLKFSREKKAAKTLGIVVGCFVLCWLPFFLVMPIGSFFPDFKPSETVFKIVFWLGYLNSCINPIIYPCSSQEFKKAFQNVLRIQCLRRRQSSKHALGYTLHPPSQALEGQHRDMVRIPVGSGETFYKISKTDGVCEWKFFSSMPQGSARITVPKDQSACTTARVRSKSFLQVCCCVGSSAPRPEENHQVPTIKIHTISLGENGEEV
# [5] = target: T3, Alpha-1D adrenergic receptor (Rattus norvegicus, UniProt P23944); assay: In vitro binding affinity towards alpha-1D adrenergic receptor of rat clone in radioligand binding assay; in short: as §1
# T3 sequence (P23944 whole entry): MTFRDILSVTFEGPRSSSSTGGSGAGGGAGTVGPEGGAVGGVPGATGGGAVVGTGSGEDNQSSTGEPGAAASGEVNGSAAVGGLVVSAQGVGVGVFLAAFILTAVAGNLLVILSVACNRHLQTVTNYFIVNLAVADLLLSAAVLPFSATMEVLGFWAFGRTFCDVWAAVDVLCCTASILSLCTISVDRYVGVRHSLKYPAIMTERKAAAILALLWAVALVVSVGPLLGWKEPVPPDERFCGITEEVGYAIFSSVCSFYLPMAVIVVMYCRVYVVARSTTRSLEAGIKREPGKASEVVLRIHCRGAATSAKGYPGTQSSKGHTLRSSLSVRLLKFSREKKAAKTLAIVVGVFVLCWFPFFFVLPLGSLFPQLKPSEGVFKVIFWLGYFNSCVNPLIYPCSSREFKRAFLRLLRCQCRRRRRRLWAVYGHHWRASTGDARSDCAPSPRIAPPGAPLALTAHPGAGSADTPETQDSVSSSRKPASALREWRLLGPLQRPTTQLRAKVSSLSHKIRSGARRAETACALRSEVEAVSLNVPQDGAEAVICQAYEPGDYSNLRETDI
# [6] = target: Alpha-1A adrenergic receptor (Oryctolagus cuniculus) (UniProt O02824); assay: Functional agonism of the compounds to constrict tissue containing the alpha-1A adrenergic receptor in rabbit urethra; Inactive
# [7] = target: T4, Alpha-1A adrenergic receptor (Bos taurus, UniProt P18130); assay: In vitro binding affinity towards alpha-1A adrenergic receptor of bovine clone in radioligand binding assay
# T4 sequence (P18130 whole entry): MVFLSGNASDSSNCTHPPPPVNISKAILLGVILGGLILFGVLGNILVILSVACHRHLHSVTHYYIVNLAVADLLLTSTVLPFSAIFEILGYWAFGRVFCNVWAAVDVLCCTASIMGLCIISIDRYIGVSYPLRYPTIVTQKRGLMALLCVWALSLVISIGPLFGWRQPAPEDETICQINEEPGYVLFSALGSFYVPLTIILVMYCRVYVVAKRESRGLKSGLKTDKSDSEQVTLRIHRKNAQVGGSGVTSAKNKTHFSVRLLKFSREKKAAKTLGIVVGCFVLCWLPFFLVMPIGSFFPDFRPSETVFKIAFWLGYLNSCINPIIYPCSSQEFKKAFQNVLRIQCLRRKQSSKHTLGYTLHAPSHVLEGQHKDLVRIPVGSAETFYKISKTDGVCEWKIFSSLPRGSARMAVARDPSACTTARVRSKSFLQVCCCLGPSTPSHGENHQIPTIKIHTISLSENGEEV
# Canis familiaris [8] = species on record: Canis familiaris; assay: Ratio of MAP ED delta20 to that of IUP ED delta5
# [9] = Relative affinities for alpha-2a and alpha-1A receptors
# Canis familiaris [10] = assay: Uroselectivity was determined by measuring effective dose required for 20 mmHg increase of mean arterial pressure (MAP) in vivo in dog; assay type: functional, Canis lupus familiaris, Artery
# In short: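 Dog model recording intraurethral pressure (IUP) and mean arterial pressure (MAP) simultaneously. Increasing iv doses given, maximal effect of each dose taken. Doses giving a 5 mmHg rise in IUP (ED Δ5) or 20 mmHg rise in MAP (ED Δ20) were calculated, in nmol/kg ± SEM, n ≥ 4 (2 or 3 where footnoted).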
# [11] = target: T5, Alpha-2A adrenergic receptor (Homo sapiens, UniProt P08913); assay: In vitro binding affinity towards alpha-2A adrenergic receptor of human clone in radioligand binding assay
# T5 sequence (P08913 whole entry): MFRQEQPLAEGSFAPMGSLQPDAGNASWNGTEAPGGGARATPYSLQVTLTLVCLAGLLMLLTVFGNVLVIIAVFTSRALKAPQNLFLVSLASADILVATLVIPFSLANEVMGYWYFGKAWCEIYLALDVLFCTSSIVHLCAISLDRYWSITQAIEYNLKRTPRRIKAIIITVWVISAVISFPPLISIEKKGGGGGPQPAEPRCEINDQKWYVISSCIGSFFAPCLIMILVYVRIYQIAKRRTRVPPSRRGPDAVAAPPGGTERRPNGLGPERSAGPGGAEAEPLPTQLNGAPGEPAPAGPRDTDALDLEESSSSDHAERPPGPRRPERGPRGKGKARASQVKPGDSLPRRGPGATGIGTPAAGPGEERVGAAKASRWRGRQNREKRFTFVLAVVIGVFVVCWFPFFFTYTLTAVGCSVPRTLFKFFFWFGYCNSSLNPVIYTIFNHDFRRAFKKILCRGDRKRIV
# [12] = target: T6, Alpha-2A adrenergic receptor (Rattus norvegicus) (UniProt P22909); assay: Functional agonism to constrict tissue containing alpha-2A adrenergic receptor in rat prostatic vas deferens; assay type: tissue-based
# T6 sequence (whole entry): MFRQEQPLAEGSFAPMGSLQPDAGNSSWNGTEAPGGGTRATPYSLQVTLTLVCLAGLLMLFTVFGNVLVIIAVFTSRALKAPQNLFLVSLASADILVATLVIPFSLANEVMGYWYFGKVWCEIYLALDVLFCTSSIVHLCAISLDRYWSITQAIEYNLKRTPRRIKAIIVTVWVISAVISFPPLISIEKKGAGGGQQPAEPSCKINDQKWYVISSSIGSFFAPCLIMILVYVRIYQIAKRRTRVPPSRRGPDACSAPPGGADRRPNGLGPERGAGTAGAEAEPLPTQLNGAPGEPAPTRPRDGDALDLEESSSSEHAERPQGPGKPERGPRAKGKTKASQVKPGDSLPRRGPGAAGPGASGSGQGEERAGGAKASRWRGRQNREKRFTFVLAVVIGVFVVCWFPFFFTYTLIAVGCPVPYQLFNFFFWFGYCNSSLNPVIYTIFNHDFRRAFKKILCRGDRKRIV
# [13] = Selectivity is ratio of efficacy of alpha-2A to that of alpha1A adrenoceptor; assay type: functional
# [14] = target: T7, Alpha-2B adrenergic receptor (Rattus norvegicus, UniProt P19328); assay: In vitro binding affinity towards alpha-2B adrenergic receptor of rat neonatal lung in radioligand binding assay
# T7 sequence (P19328 whole entry): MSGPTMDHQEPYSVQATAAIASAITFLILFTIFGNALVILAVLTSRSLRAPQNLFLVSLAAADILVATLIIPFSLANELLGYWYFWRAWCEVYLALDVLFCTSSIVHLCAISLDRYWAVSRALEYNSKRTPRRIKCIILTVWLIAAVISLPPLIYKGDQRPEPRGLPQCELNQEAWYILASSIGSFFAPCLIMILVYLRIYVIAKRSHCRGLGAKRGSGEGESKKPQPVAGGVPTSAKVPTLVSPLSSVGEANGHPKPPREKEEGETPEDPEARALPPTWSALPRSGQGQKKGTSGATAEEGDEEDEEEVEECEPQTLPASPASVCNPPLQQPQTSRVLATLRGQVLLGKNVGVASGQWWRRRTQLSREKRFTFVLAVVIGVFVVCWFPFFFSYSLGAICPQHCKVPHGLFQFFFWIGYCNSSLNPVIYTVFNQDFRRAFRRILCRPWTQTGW
# Rattus norvegicus = species on record: Rattus norvegicus; assay: Relative affinities for alpha2B and alpha1A receptors
# [15] = target: T8, Alpha-1A adrenergic receptor (Oryctolagus cuniculus) (UniProt O02824); assay: Efficacy relative to phenylephrine (PE) to constrict tissue containing the alpha-1A adrenergic receptor in rabbit urethra; assay type: functional, tissue-based
# T8 sequence (whole entry): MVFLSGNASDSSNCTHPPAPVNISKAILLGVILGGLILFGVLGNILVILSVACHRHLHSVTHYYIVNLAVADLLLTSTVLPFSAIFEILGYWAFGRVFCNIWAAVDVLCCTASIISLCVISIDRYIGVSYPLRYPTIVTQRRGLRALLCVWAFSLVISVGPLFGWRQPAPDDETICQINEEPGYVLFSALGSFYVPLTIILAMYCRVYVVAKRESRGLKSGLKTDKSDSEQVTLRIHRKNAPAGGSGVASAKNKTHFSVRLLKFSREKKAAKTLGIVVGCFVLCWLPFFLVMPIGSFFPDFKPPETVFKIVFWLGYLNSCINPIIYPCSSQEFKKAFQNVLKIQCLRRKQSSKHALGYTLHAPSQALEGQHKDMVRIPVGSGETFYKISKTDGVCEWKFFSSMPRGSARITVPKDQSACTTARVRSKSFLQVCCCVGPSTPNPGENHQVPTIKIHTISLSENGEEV
# In short: (§2)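 α1-agonist dose–response curves in isolated tissue: rabbit urethra (α1A), rat spleen (α1B), rat aorta (α1D). Agonist potency and efficacy read from the concentration–response curves.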
# [16] = target: T8, Alpha-1A adrenergic receptor (Oryctolagus cuniculus); assay: Functional agonism of the compounds to constrict tissue containing the alpha-1A adrenergic receptor in rabbit urethra; assay type: tissue-based; in short: as §2
# [17] = target: T6, Alpha-2A adrenergic receptor (Rattus norvegicus); assay: Efficacy relative to clonidine to constrict tissue containing the alpha-2A adrenergic receptor in rat prostatic vas deferens
Ki [4],Ki [5],pD2 [6],SMILES,Selectivity [1],Selectivity [2],Ki [3],Ki [7],Ratio (Canis familiaris [8]),Selectivity [9],ED delta20 (Canis familiaris [10]),Ki [11],pD2 [12],Selectivity [13],Ki [14],Selectivity (Rattus norvegicus),Efficacy [15],pD2 [16],Efficacy [17]
794 nM,> 10000 nM,inactive,CCS(=O)(=O)Nc1cccc2c1CCCC2CN (stereo not given),> 10,> 10,> 10000 nM,–,–,–,–,–,–,–,–,–,–,–,–
–,–,–,CN(C)S(=O)(=O)Nc1cccc2c1CCCC2c1c[nH]cn1 (stereo not given),20,3,> 10000 nM,977 nM,–,–,–,–,–,–,–,–,–,–,–
501 nM,1000 nM,inactive,CCS(=O)(=O)Nc1cccc(C2CCNC2)c1 (stereo not given),> 20,2,> 10000 nM,–,–,–,–,–,–,–,–,–,–,–,–
–,–,–,"CCS(=O)(=O)Nc1cccc2c1CCCC2c1c[nH]cn1 (single isomer, unassigned; (+))",30,20,1320 nM,–,3.3,3,34 nM/kg,132 nM,5.95,7,1700 nM,40,71%,6.77,66%
